Experimental data from different studies.
Compare with care: the assays were run in different laboratories.
Cell line: HOP-62
Effect on: cell growth or viability

For `COc1cccc(Oc2ccccc2NC(=O)CNC(=O)c2cccc3ccccc23)c1`, the GI50 was 302 nM (SRB; 48 h).
For `CCCCc1n(Cc2ccc3ccccc3n2)cc[n+]1Cc1ccc2ccccc2n1`, the TGI was 12 µM (SRB).
The inhibition of `COc1ccc(C(=O)/C=C/c2cccc3ccccc23)cc1S(N)(=O)=O` is reported as 82% (SRB; 10 µM).
`CCCc1n(Cc2ccc3ccccc3n2)cc[n+]1Cc1ccc2ccccc2n1` gave a TGI of 19.4 µM (SRB).
With `COc1ccc(-c2ccc(-c3ccc(C(=N)N)nc3)s2)cc1` the GI50 was 1800 nM (SRB).
For `c1ccc2cc(Cn3cc[n+](Cc4ccc5ccccc5c4)c3)ccc2c1`, the TGI was 17 µM (SRB).
`COc1ccc(C(=O)/C=C/c2c(F)cccc2Cl)cc1S(N)(=O)=O` gave a GI50 of 3000 nM (SRB; 48 h).
`O=C1NC(=NCc2cccs2)S/C1=C\c1ccc2ncccc2c1` has an IC50 of over 10 µM.
`O=C1Nc2ccccc2C1=NNc1nnc2n1N=C(c1ccccc1)CS2` has an inhibition of 54% (SRB; 10 µM).
`COc1cccc2c1C(=O)c1c(O)c3c(c(O)c1C2=O)C[C@@](O)(C(=O)CO)C[C@@H]3O[C@H]1C[C@H](N)[C@H](O)[C@H](C)O1` gave an inhibition of 98.9% (SRB; 10 µg/mL, 48 h).
`COc1ccc(-c2ccc(-c3ccc(C(=N)N)nc3)s2)cc1Cl` has a GI50 of 1900 nM (SRB).
The IC50 of `O=C1NCCc2[nH]c(-c3ccncc3)cc21` is reported as 9.94 µM.
